Activity calls are given as the source filed them. No cut-off for these calls is given here.
Key:
[1] = biological target: T1, Histone-lysine N-methyltransferase EHMT2 (Homo sapiens, UniProt Q96KQ7); assay: Inhibition of protein lysine methyltransferase G9a (unknown origin) by modified ELISA assay
T1 sequence (Q96KQ7 whole entry): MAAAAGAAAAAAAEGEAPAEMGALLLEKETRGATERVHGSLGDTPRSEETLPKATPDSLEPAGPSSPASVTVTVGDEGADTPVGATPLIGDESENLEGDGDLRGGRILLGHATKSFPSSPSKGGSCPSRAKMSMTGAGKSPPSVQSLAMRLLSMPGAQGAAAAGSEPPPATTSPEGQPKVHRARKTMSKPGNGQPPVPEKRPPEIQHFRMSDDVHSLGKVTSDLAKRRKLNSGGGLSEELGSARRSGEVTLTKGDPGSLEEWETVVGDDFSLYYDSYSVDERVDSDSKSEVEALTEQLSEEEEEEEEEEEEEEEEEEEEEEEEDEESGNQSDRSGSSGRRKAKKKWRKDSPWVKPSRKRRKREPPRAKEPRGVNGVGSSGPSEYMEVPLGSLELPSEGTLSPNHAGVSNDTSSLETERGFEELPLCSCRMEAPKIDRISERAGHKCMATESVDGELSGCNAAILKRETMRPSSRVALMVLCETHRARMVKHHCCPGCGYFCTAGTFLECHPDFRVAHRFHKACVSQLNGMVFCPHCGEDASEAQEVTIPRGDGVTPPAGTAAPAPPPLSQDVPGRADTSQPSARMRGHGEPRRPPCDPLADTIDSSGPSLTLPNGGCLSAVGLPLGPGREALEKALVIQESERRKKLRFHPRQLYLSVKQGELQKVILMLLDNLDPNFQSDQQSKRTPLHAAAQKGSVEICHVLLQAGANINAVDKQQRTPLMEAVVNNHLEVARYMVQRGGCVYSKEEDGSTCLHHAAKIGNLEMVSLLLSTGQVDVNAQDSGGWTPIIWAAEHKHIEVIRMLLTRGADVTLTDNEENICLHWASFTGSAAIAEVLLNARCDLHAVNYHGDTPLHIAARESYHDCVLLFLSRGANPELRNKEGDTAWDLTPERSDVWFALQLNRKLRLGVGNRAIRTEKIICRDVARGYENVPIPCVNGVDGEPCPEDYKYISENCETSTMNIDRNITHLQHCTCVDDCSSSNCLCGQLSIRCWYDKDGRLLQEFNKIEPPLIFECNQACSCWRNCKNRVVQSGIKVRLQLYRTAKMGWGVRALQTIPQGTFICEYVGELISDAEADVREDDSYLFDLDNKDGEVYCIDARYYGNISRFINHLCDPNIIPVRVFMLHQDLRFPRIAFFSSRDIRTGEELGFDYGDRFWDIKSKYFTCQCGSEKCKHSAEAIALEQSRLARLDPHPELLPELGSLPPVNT

HL-60 = assay: Cytotoxicity against human HL60 cells at 3 to 30 uM after 4 hrs by Alamar Blue assay; assay type: cell-based; conditions: hl-60, 4 h
Procedure, shortened: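 HL-60 cells were exposed to the derivatives for 4 h. Cell viability was then read by alamarBlue.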

[2] = biological target: Thioredoxin reductase (Homo sapiens) (UniProt Q16881+Q9NNW7+Q86VQ6); assay: Inhibition of thioredoxin reductase (unknown origin) assessed as reduction of DTNB at 10 uM; assay type: protein assay
[3] = biological target: T1, Histone-lysine N-methyltransferase EHMT2; assay: Inhibition of protein lysine methyltransferase G9a (unknown origin) by ELISA assay

| IC50 [3] [µM] | Compound | IC50 [1] [µM] | Activity (HL-60) | inhibition [2] |
| --- | --- | --- | --- | --- |
|  | CN1C(=O)[C@]23C[C@H]4c5ccccc5N[C@H]4N2C(=O)[C@]1(CO[Si](C)(C)C(C)(C)C)SS3 | 23.5 |  |  |
|  | CN1C(=O)[C@]23C[C@@]4([C@@]56C[C@]78SS[C@](CO)(C(=O)N7[C@@H]5Nc5ccccc56)N(C)C8=O)c5ccccc5N[C@H]4N2C(=O)[C@@]1(CO)SS3 | 6.4 |  |  |
|  | CN1C(=O)C23CCCN2C(=O)C1(CO)SSS3 (racemic) | 5.3 | Non-toxic | inactive |
|  | CN1C(=O)[C@@]23C[C@]4([C@]56C[C@@]78SS[C@](CO[Si](C)(C)C(C)(C)C)(C(=O)N7[C@H]5Nc5ccccc56)N(C)C8=O)c5ccccc5N[C@@H]4N2C(=O)[C@@]1(CO[Si](C)(C)C(C)(C)C)SS3 | 7.2 |  |  |
|  | CN1C(=O)[C@@]23C[C@]4([C@]56C[C@@]78SS[C@@](CO)(C(=O)N7[C@H]5Nc5ccccc56)N(C)C8=O)c5ccccc5N[C@@H]4N2C(=O)[C@]1(CO)SS3 [CHAETOCIN] | 7.2 |  |  |
| > 50 | CN1C(=O)[C@H]2C[C@]3([C@]45C[C@@H]6C(=O)N(C)[C@H](CO)C(=O)N6[C@H]4Nc4ccccc45)c4ccccc4N[C@@H]3N2C(=O)[C@H]1CO | > 100 |  |  |
|  | CN1C(=O)[C@@]23C[C@@H]4c5ccccc5N[C@@H]4N2C(=O)[C@@]1(CO[Si](C)(C)C(C)(C)C)SS3 | 3.3 |  |  |
|  | CN1C(=O)C23CCCN2C(=O)C1(CO)SS3 (racemic) | 5.2 | Non-toxic | inactive |
|  | CN1C(=O)[C@@H]2C[C@@]3([C@@]45C[C@H]6C(=O)N(C)[C@@H](CO)C(=O)N6[C@@H]4Nc4ccccc45)c4ccccc4N[C@H]3N2C(=O)[C@@H]1CO | > 100 |  |  |
|  | CN1C(=O)[C@@]2(S)C[C@]3([C@]45C[C@]6(S)C(=O)N(C)[C@](S)(CO)C(=O)N6[C@H]4Nc4ccccc45)c4ccccc4N[C@@H]3N2C(=O)[C@@]1(S)CO | 27.1 |  |  |
|  | CN1C(=O)C2(S)CCCN2C(=O)C1(S)CO (racemic) | 13.1 | Non-toxic |  |
|  | CN1C(=O)[C@@]23C[C@]4([C@]56C[C@@]78S[C@](CO)(C(=O)N7[C@H]5Nc5ccccc56)N(C)C8=O)c5ccccc5N[C@@H]4N2C(=O)[C@@]1(CO)S3 | > 100 |  |  |

Reference: ChEMBL document CHEMBL2311332, “Epidithiodiketopiperazine as a pharmacophore for protein lysine methyltransferase G9a inhibitors: reducing cytotoxicity by structural simplification” (Bioorg Med Chem Lett, 2013)
